From ChEMBL document CHEMBL4007433, “Design, synthesis, biological evaluation and molecular modeling study of novel macrocyclic bisbibenzyl analogues as antitubulin agents” (Eur J Med Chem, 2017)
Structures can show the parent of a compound that is named as a salt. Calls of active or inactive are those of the source. The calls are words filed in the database; no cut-off is given here.

Assays:
HT-29 = assay: Antiproliferative activity against human HT-29 cells after 48 hrs by MTT assay; assay type: functional, cell-based; details: HT-29, 48 h
PC-3 = assay: Antiproliferative activity against paclitaxel-resistant human PC3 cells after 48 hrs by MTT assay; assay type: functional, cell-based; details: PC-3, 48 h
[1] = Antiproliferative activity against human HCC1428 cells after 48 hrs by MTT assay; assay type: functional, cell-based; details: HCC1428, 48 h
HeLa = assay: Antiproliferative activity against human HeLa cells after 48 hrs by MTT assay; assay type: functional, cell-based
Homo sapiens [2] = organism: Homo sapiens; assay: Inhibition of alpha-tubulin polymerization in human HCC1428 cells at 6 to 10 uM after 24 hrs by confocal microscopic method; assay type: cell-based
In short: (§1)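 HCC1428 cells grown on glass coverslips and treated 24 h; 1 µM vincristine and DMSO as controls. Fixed in cold methanol/acetone (1:1) 5 min, then blocked 20 min in 3% goat serum with 0.1% Triton X-100. Stained with mouse anti-α-tubulin and a FITC secondary, DAPI 4 µg/mL 15 min. Imaged by confocal microscopy; three independent experiments.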

Homo sapiens [3] = organism: Homo sapiens; assay: Inhibition of alpha-tubulin polymerization in human HCC1428 cells at 3 uM after 24 hrs by confocal microscopic method; assay type: cell-based; in short: as §1
K562 = assay: Antiproliferative activity against human K562 cells after 48 hrs by MTT assay; assay type: functional, cell-based; details: K562, 48 h
HCC1428 [4] = assay: Antiproliferative activity against human HCC1428 cells at 2 to 4 uM […] by RTCA; assay type: functional, cell-based
In short: (§2)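 Real-time impedance (xCELLigence RTCA DP) monitoring of HCC1428 cells plated at 2000 cells/well in E-plate 16. Cells kept in RPMI-1640 with 2% FBS at 37 °C, 5% CO2 throughout. Growth curves recorded over 84 h of compound exposure. Representative of three independent experiments.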

Homo sapiens [5] = organism: Homo sapiens; assay: Inhibition of alpha-tubulin polymerization in human HCC1428 cells at 3 to 6 uM after 24 hrs by confocal microscopic method; assay type: cell-based; in short: as §1
[6] = Cell cycle arrest in human HCC1428 cells assessed as accumulation at S phase at 6 uM after 24 hrs by propidium iodide staining based flow cytometry (reference value: 24.46%); assay type: functional
[7] = Cell cycle arrest in human HCC1428 cells assessed as accumulation at G2/M phase at 6 uM after 24 hrs by propidium iodide staining based flow cytometry (reference value: […]%); assay type: functional
[8] = Cell cycle arrest in human HCC1428 cells assessed as accumulation at G2/M phase at 3 uM after 24 hrs by propidium iodide staining based flow cytometry (reference value: […]%); assay type: functional
[9] = Cell cycle arrest in human HCC1428 cells assessed as accumulation at G1 phase at 6 uM after 24 hrs by propidium iodide staining based flow cytometry (reference value: 62.61%); assay type: functional
Bos taurus [10] = organism: Bos taurus; assay: Inhibition of bovine brain tubulin polymerization at 5 to 10 uM measured every 1 min for 1 hr by spectrophotometric method
In short: (§3)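 Bovine brain tubulin (>97% pure) in G-PEM buffer (80 mM PIPES, 0.5 mM EGTA, 1.0 mM GTP, pH 6.9) with 0.1% DMSO, set up at 4 °C with or without compound, using a commercial HTS kit. Vincristine and taxol at 5 µM as controls. Polymerization followed by A340 every 1 min for 1 h at 37 °C.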

[11] = Cell cycle arrest in human HCC1428 cells assessed as accumulation at G1 phase at 3 uM after 24 hrs by propidium iodide staining based flow cytometry (reference value: 62.61%); assay type: functional
HCC1428 [12] = assay: Cell cycle arrest in human HCC1428 cells assessed as accumulation at G2/M phase after 24 hrs by propidium iodide staining based flow cytometry; assay type: functional
[13] = Cell cycle arrest in human HCC1428 cells assessed as accumulation at S phase at 3 uM after 24 hrs by propidium iodide staining based flow cytometry (reference value: 24.46%); assay type: functional
Bos taurus [14] = organism: Bos taurus; assay: Inhibition of bovine brain tubulin polymerization at 5 uM measured every 1 min for 1 hr by spectrophotometric method; in short: as §3
[15] = Cell cycle arrest in human HCC1428 cells assessed as accumulation at G2/M phase at 1 uM after 24 hrs by propidium iodide staining based flow cytometry (reference value: […]%); assay type: functional
[16] = Cell cycle arrest in human HCC1428 cells assessed as accumulation at G1 phase at 1 uM after 24 hrs by propidium iodide staining based flow cytometry (reference value: 62.61%); assay type: functional
Homo sapiens [17] = organism: Homo sapiens; assay: Inhibition of alpha-tubulin polymerization in human HCC1428 cells at 1 uM after 24 hrs by confocal microscopic method; assay type: cell-based; in short: as §1
[18] = Cell cycle arrest in human HCC1428 cells assessed as accumulation at S phase at 1 uM after 24 hrs by propidium iodide staining based flow cytometry (reference value: 24.46%); assay type: functional
HCC1428 [19] = assay: Antiproliferative activity against human HCC1428 cells at 1 uM […] by RTCA; assay type: functional, cell-based; in short: as §2

Row | SMILES | IC50 (HT-29) | IC50 [1] | IC50 (HeLa) | IC50 (K562) | other results
1 | Oc1ccc2cc1Oc1ccc(cc1)CCc1ccc(O)c(c1)Oc1cccc(c1)CC2 | 7.98 µM | 10.7 µM | 11.7 µM | 7.02 µM | IC50 (PC-3): 13.4 µM; inhibition (Homo sapiens [2]): Active; inhibition (Homo sapiens [3]): inactive
2 | Oc1ccc2cc1Oc1ccc(cc1)CCc1cc(O)c(c(O)c1)Oc1cccc(c1)CC2 | 20.1 µM | 25.2 µM | 28.3 µM | 29.9 µM | –
3 | Oc1ccc2cc1Oc1ccc(cc1)CCc1cccc(O)c1Oc1ccccc1CC2 | 12.4 µM | 19 µM | 21.5 µM | 21.6 µM | –
4 | Oc1ccc2cc1Oc1cccc(c1)CCc1ccc(O)c(c1)Oc1ccc(cc1O)CC2 | 12.4 µM | 19.5 µM | 19.5 µM | 10.9 µM | –
5 | Oc1cc2c(cc1O)Oc1c(O)cccc1CCc1ccc(cc1)Oc1cc(ccc1O)CC2 | 7.51 µM | 8.46 µM | 10.4 µM | 6.16 µM | IC50 (PC-3): 7.7 µM
6 | COc1cccc2c1C(=O)c1c(O)c3c(c(O)c1C2=O)C[C@@](O)(C(=O)CO)C[C@@H]3O[C@H]1C[C@H](N)[C@H](O)[C@H](C)O1 [DOXORUBICIN HYDROCHLORIDE] | 1.76 µM | 1.77 µM | 1.23 µM | 0.57 µM | IC50 (PC-3): 16.9 µM
7 | Oc1ccc2cc1Oc1ccc(cc1)CCc1cccc(O)c1Oc1ccc(cc1)CC2 | 7.57 µM | 9.25 µM | 10.5 µM | 8.52 µM | IC50 (PC-3): 10.9 µM
8 | COc1cccc2c1Oc1cc(O)c(O)cc1CCc1ccc(O)c(c1)Oc1ccc(cc1)CC2 | 1.98 µM | 1.51 µM | 2.61 µM | 1.74 µM | Activity (HCC1428 [4]): Active; inhibition (Homo sapiens [5]): Active; Activity [6]: 11.12%; Activity [7]: 85.34%; Activity [8]: 37.7%; Activity [9]: 3.54%; inhibition (Bos taurus [10]): Active; IC50 (PC-3): 5.51 µM; Activity [11]: 38.6%; Activity (HCC1428 [12]): Dose-dependent effect; Activity [13]: 23.66%
9 | Oc1ccc2cc1Oc1ccc(cc1)/C=C\c1cccc(O)c1Oc1ccccc1CC2 | 9.6 µM | 17.1 µM | 21.9 µM | 19.2 µM | –
10 | Oc1ccc2cc1Oc1ccc(cc1)CCc1cccc(O)c1Oc1ccc(cc1O)CC2 | 17 µM | 19.5 µM | 27.4 µM | 24.9 µM | –
11 | Oc1ccc2cc1Oc1ccc(cc1)CCc1ccc(O)c(c1)Oc1ccc(cc1)CC2 | 11.5 µM | 15.3 µM | 22.7 µM | 10.2 µM | –
12 | Oc1cc2ccc1Oc1cccc(c1)CCc1ccc(O)c(c1)Oc1ccc(cc1)CC2 | 12.7 µM | 22.4 µM | 18.9 µM | 15.7 µM | –
13 | Oc1cc2ccc1Oc1ccc(cc1)CCc1cccc(O)c1Oc1cccc(c1)CC2 | 11.6 µM | 7.69 µM | 15.8 µM | 6.06 µM | –
14 | CC[C@]1(O)C[C@H]2CN(CCc3c([nH]c4ccccc34)[C@@](C(=O)OC)(c3cc4c(cc3OC)N(C=O)[C@H]3[C@@](O)(C(=O)OC)[C@H](OC(C)=O)[C@]5(CC)C=CCN6CC[C@]43[C@@H]65)C2)C1 [VINCRISTINE] | – | – | – | – | inhibition (Bos taurus [14]): Active; Activity [15]: 88.89%; Activity [16]: 4.15%; inhibition (Homo sapiens [17]): Active; Activity [18]: 6.96%; Activity (HCC1428 [19]): Active
15 | CC(=O)O[C@H]1C(=O)[C@@]2(C)[C@H]([C@H](OC(=O)c3ccccc3)[C@]3(O)C[C@H](OC(=O)[C@H](O)[C@@H](NC(=O)c4ccccc4)c4ccccc4)C(C)=C1C3(C)C)[C@]1(OC(C)=O)CO[C@@H]1C[C@@H]2O | – | – | – | – | inhibition (Bos taurus [14]): inactive
16 | Oc1ccc2c(c1)CCc1ccc(O)c(c1)Oc1ccc(cc1)CCc1cccc(O)c1O2 | 7.98 µM | 10.8 µM | 15.9 µM | 14.1 µM | –
17 | Oc1ccc2c(c1)CCc1ccc(O)c(c1)Oc1ccc(cc1O)CCc1cccc(O)c1O2 | 15.9 µM | 22 µM | 26.8 µM | 25.3 µM | –
18 | Oc1ccc2cc1Oc1ccc(cc1)CCc1ccc(O)c(c1)Oc1ccc(cc1O)CC2 | 14.8 µM | 20.1 µM | 29.4 µM | 15.6 µM | –
